According to ChEMBL document CHEMBL1131300, “Synthesis and calcium channel-modulating effects of alkyl (or cycloalkyl) 1,4-dihydro-2,6-dimethyl-3-nitro-4-pyridyl-5-pyridinecarboxylate racemates and enantiomers” (J Med Chem, 1998):

Key:
Cavia porcellus [1] = species on record: Cavia porcellus; assay: Compound was tested for calcium channel agonistic activity, causing a 50% increase of the maximum contractile response on guinea pig left atrium.; type: functional, Cardiac atrium
In short: (§1)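 Guinea pig left atrium (GPLA) preparation exposed to increasing test compound concentrations. […] Number of experiments varies per compound. For weak responders, percent increase in contractile force recorded at individual concentrations.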

Cavia porcellus [2] = species on record: Cavia porcellus; assay: Inhibition of carbachol-induced tonic contractile response in guinea pig ileal longitudinal smooth muscle; type: functional
In short: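 Guinea pig ileal longitudinal smooth muscle contracted by the muscarinic agonist carbachol (1.6 × 10⁻⁷ M). Slow, Ca²⁺-dependent tonic component measured. […] Reported ± SEM, n = 3.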

Cavia porcellus [3] = species on record: Cavia porcellus; assay: Calcium channel agonist activity causing a 50% increase in maximum contractile response on guinea pig left atrium; No effect; type: functional, Cardiac atrium; in short: as §1
Cavia porcellus [4] = species on record: Cavia porcellus; assay: Calcium channel agonist activity causing a 50% increase in maximum contractile response on guinea pig left atrium; 'c' means Weak agonist; type: functional, Cardiac atrium; in short: as §1
[5] = Cavia porcellus, Cardiac atrium

Structure (SMILES)	EC50 (Cavia porcellus [1]; [5])	other results
CC1=NC(C)=C([N+](=O)[O-])C(c2cccnc2)/C1=C(\O)OC1CCCCC1 (configuration not stated)	2.76 µM	
CC1=NC(C)=C([N+](=O)[O-])C(c2ccncc2)/C1=C(\O)OC1CCCCC1 (configuration not stated)	4.94 µM	
CCO/C(O)=C1\C(C)=NC(C)=C([N+](=O)[O-])C1c1ccncc1 (configuration not stated)	6.46 µM	
COCCO/C(O)=C1\C(C)=NC(C)=C([N+](=O)[O-])C1c1cccnc1 (configuration not stated)	49.4 µM	
CC1=NC(C)=C([N+](=O)[O-])C(c2cccnc2)/C1=C(\O)OC(C)(C)C (configuration not stated)	14.6 µM	
CO/C(O)=C1\C(C)=NC(C)=C([N+](=O)[O-])C1c1ccncc1 (configuration not stated)	48.5 µM	
CC1=NC(C)=C([N+](=O)[O-])C(c2ccccn2)/C1=C(\O)OCC(C)C (configuration not stated)	9.1 µM	IC50 (Cavia porcellus [2]; Cavia porcellus): 2.61 µM
COCCO/C(O)=C1\C(C)=NC(C)=C([N+](=O)[O-])C1c1ccncc1 (configuration not stated)	37.7 µM	
CC1=NC(C)=C([N+](=O)[O-])C(c2ccncc2)/C1=C(\O)OC1CCCC1 (configuration not stated)	4.25 µM	
CC1=NC(C)=C([N+](=O)[O-])C(c2cccnc2)/C1=C(\O)OCC(C)C (configuration not stated)	1.74 µM	
CC1=NC(C)=C([N+](=O)[O-])C(c2ccccn2)/C1=C(\O)OC(C)(C)C (configuration not stated)	1810 µM	IC50 (Cavia porcellus [2]; Cavia porcellus): 1.93 µM
COCCO/C(O)=C1\C(C)=NC(C)=C([N+](=O)[O-])C1c1ccccn1 (configuration not stated)	9.7 µM	IC50 (Cavia porcellus [2]; Cavia porcellus): 94.7 µM
CC1=NC(C)=C([N+](=O)[O-])C(c2ccncc2)/C1=C(\O)OCC(C)C (configuration not stated)	8.51 µM	
CO/C(O)=C1\C(C)=NC(C)=C([N+](=O)[O-])C1c1ccccn1 (configuration not stated)		IC50 (Cavia porcellus [2]; Cavia porcellus): 212 µM; EC50 (Cavia porcellus [3]): Not Active
CC1=NC(C)=C([N+](=O)[O-])C(c2ccccn2)/C1=C(\O)OC1CCCC1 (configuration not stated)	19.8 µM	IC50 (Cavia porcellus [2]; Cavia porcellus): 0.45 µM
CCO/C(O)=C1\C(C)=NC(C)=C([N+](=O)[O-])C1c1cccnc1 (configuration not stated)	8.84 µM	
CO/C(O)=C1\C(C)=NC(C)=C([N+](=O)[O-])C1c1cccnc1 (configuration not stated)	70 µM	
CC1=NC(C)=C([N+](=O)[O-])C(c2cccnc2)/C1=C(\O)OC1CCCC1 (configuration not stated)	3.28 µM	
CCO/C(O)=C1\C(C)=NC(C)=C([N+](=O)[O-])C1c1ccccn1 (configuration not stated)	22.8 µM	IC50 (Cavia porcellus [2]; Cavia porcellus): 5 µM
CC1=NC(C)=C([N+](=O)[O-])C(c2ccncc2)/C1=C(\O)OC(C)(C)C (configuration not stated)	2.82 µM	
CC1=NC(C)=C([N+](=O)[O-])C(c2ccccn2)/C1=C(\O)OC1CCCCC1 (single isomer, unassigned; (+))		EC50 (Cavia porcellus [1]): 8.45 µM; IC50 (Cavia porcellus [2]): 5.27 µM
CC1=NC(C)=C([N+](=O)[O-])C(c2ccccn2)/C1=C(\O)OC1CCCCC1 (single isomer, unassigned; (-))		EC50 (Cavia porcellus [4]): Partial agonist; IC50 (Cavia porcellus [2]): 0.0748 µM
CC1=NC(C)=C([N+](=O)[O-])C(c2ccccn2)/C1=C(\O)OC1CCCCC1 (stereo in doubt; 14a)		EC50 (Cavia porcellus [1]): 3.7 µM; IC50 (Cavia porcellus [2]): 0.842 µM
